Experimental data: ChEMBL document CHEMBL5724801, “EUbOPEN Chemogenomics Library - Multiplex” (2024)
“And” between values parts separate entries of the source, which are not always exact repeats. Equal entries are not always repeated.

Tests used:
Format in all cases: toxicity, cell-based
[1] = system: Fibroblast; experiment: Multiplex assay against human fibroblast
How it was run: (§1)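 Live cells were stained at seeding with Hoechst33342, BioTracker Green Microtubule Cytoskeleton Dye, MitoTracker Red and Annexin V Alexa Fluor 680, then imaged on a CQ1 microscope at 37°C and 5% CO2 after compound addition. CellPathfinder machine-learning gating split cells into Hoechst high-intensity objects or normal cells. Normal cells were split into healthy, pyknosed or fragmented nuclei, and pyknosed cells into mitotic or apoptotic. Tubulin, mitochondrial-mass and membrane-permeability phenotypes are per cents of healthy-nucleus cells.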

[2] = system: U2OS; experiment: Multiplex assay against U2OS; conditions: human; how it was run: as §1
[3] = system: HEK-293T; experiment: Multiplex assay against HEK293T; conditions: human; how it was run: as §1
[4] = 12 h, 1 µM, compound concentration 1 uM
[5] = 12 h, 10 µM, compound concentration 10 uM
[6] = 24 h, 1 µM, compound concentration 1 uM
[7] = 24 h, 10 µM, compound concentration 10 uM
[8] = 48 h, 1 µM, compound concentration 1 uM
[9] = 48 h, 10 µM, compound concentration 10 uM

## Cc1sc2c(c1C)C(c1ccc(Cl)cc1)=N[C@@H](CC(=O)NCCCCCCCCNC(=O)COc1cccc3c1C(=O)N(C1CCC(=O)NC1=O)C3=O)c1nnc(C)n1-2 (stereo not given in full)
[1]; [4]
  Population Apoptotic (%): 57% and 42%
  Population Healthy Nuclei (%): 72% and 34%
  Population Hoechst High Intensity Objects (%): 3% and 6%
  Population Mitotic Cells (%): 42% and 57%
  Population Normal (%): 96% and 93%
  Population Pyknosed Nuclei (%): 16% and 31%
  Population Tubulin-Different-Phenotype (%): 25% and 66%
  Total Cell Count: 118 and 94
[1]; [5]
  Population Apoptotic (%): 54% and 44%
  Population Fragmented Nuclei (%): 13% and 27%
  Population Healthy Nuclei (%): 56% and 27%
  Population Hoechst High Intensity Objects (%): 11% and 17%
  Population Membrane Permeable-Phenotype (%): 1% and 7%
  Population Mitochondria Different-Phenotype (%): 19% and 26%
  Population Mitotic Cells (%): 45% and 55%
  Population Normal (%): 88% and 82%
  Population Pyknosed Nuclei (%): 30% and 45%
  Population Tubulin-Different-Phenotype (%): 50% and 69%
  Total Cell Count: 171 and 115
[1]; [6]
  Population Apoptotic (%): 56% and 65%
  Population Fragmented Nuclei (%): 20% and 41%
  Population Healthy Nuclei (%): 53% and 32%
  Population Hoechst High Intensity Objects (%): 10% and 3%
  Population Mitotic Cells (%): 44% and 35%
  Population Normal (%): 89% and 96%
  Population Pyknosed Nuclei (%): 26% and 25%
  Population Tubulin-Different-Phenotype (%): 25% and 72%
  Total Cell Count: 107 and 80
[1]; [7]
  Population Apoptotic (%): 67% and 44%
  Population Fragmented Nuclei (%): 20% and 25%
  Population Healthy Nuclei (%): 38% and 32%
  Population Hoechst High Intensity Objects (%): 13% and 12%
  Population Mitochondria Different-Phenotype (%): 9% and 20%
  Population Mitotic Cells (%): 32% and 55%
  Population Normal (%): 86% and 87%
  Population Pyknosed Nuclei (%): 41% and 42%
  Population Tubulin-Different-Phenotype (%): 47% and 68%
  Total Cell Count: 154 and 103
[1]; [8]
  Population Apoptotic (%): 88% and 93%
  Population Fragmented Nuclei (%): 41% and 42%
  Population Healthy Nuclei (%): 24% and 37%
  Population Mitochondria Different-Phenotype (%): 0% and 20%
  Population Mitotic Cells (%): 12% and 6%
  Population Normal (%): 72% and 91%
  Population Pyknosed Nuclei (%): 33% and 20%
  Population Tubulin-Different-Phenotype (%): 33% and 82%
  Total Cell Count: 102 and 85
[1]; [9]
  Population Apoptotic (%): 86% and 57%
  Population Fragmented Nuclei (%): 40% and 38%
  Population Healthy Nuclei (%): 20% and 38%
  Population Hoechst High Intensity Objects (%): 38% and 15%
  Population Membrane Permeable-Phenotype (%): 5% and 14%
  Population Mitochondria Different-Phenotype (%): 10% and 14%
  Population Normal (%): 61% and 84%
  Population Pyknosed Nuclei (%): 38% and 23%
  Population Tubulin-Different-Phenotype (%): 55% and 80%
  Total Cell Count: 156 and 108
[2]; [4]
  Population Apoptotic (%): 93% and 87%
  Population Healthy Nuclei (%): 49% and 80%
  Population Hoechst High Intensity Objects (%): 11% and 0%
  Population Membrane Permeable-Phenotype (%): 9% and 5%
  Population Mitochondria Different-Phenotype (%): 4% and 1%
  Population Mitotic Cells (%): 6% and 12%
  Population Normal (%): 88% and 99%
  Population Pyknosed Nuclei (%): 6% and 5%
  Population Tubulin-Different-Phenotype (%): 5% and 3%
  Total Cell Count: 269 and 136
[2]; [5]
  Population Apoptotic (%): 86% and 100%
  Population Fragmented Nuclei (%): 31% and 19%
  Population Healthy Nuclei (%): 55% and 75%
  Population Hoechst High Intensity Objects (%): 5% and 0%
  Population Mitochondria Different-Phenotype (%): 4% and 12%
  Population Mitotic Cells (%): 13% and 0%
  Population Normal (%): 94% and 99%
  Population Pyknosed Nuclei (%): 13% and 4%
  Population Tubulin-Different-Phenotype (%): 0% and 12%
  Total Cell Count: 233 and 117
[2]; [6]
  Population Apoptotic (%): 100% and 92%
  Population Healthy Nuclei (%): 51% and 80%
  Population Hoechst High Intensity Objects (%): 11% and 2%
  Population Membrane Permeable-Phenotype (%): 8% and 5%
  Population Mitochondria Different-Phenotype (%): 3% and 2%
  Population Mitotic Cells (%): 0% and 7%
  Population Normal (%): 88% and 97%
  Population Pyknosed Nuclei (%): 6% and 7%
  Population Tubulin-Different-Phenotype (%): 5% and 4%
  Total Cell Count: 297 and 174
[2]; [7]
  Population Apoptotic (%): 100%
  Population Fragmented Nuclei (%): 34% and 27%
  Population Healthy Nuclei (%): 53% and 65%
  Population Hoechst High Intensity Objects (%): 8% and 0%
  Population Mitochondria Different-Phenotype (%): 5% and 9%
  Population Mitotic Cells (%): 0%
  Population Normal (%): 91% and 99%
  Population Pyknosed Nuclei (%): 12% and 7%
  Total Cell Count: 245 and 130
[2]; [8]
  Population Apoptotic (%): 91% and 90%
  Population Fragmented Nuclei (%): 35% and 12%
  Population Healthy Nuclei (%): 53% and 79%
  Population Hoechst High Intensity Objects (%): 10% and 1%
  Population Membrane Permeable-Phenotype (%): 6% and 4%
  Population Mitochondria Different-Phenotype (%): 1%
  Population Mitotic Cells (%): 8% and 9%
  Population Normal (%): 89% and 98%
  Population Pyknosed Nuclei (%): 10% and 7%
  Population Tubulin-Different-Phenotype (%): 2% and 1%
  Total Cell Count: 353 and 270
[2]; [9]
  Population Apoptotic (%): 100%
  Population Fragmented Nuclei (%): 36% and 25%
  Population Healthy Nuclei (%): 51% and 70%
  Population Hoechst High Intensity Objects (%): 7% and 2%
  Population Membrane Permeable-Phenotype (%): 9% and 10%
  Population Mitochondria Different-Phenotype (%): 4%
  Population Mitotic Cells (%): 0%
  Population Normal (%): 92% and 97%
  Population Pyknosed Nuclei (%): 12% and 4%
  Population Tubulin-Different-Phenotype (%): 4% and 7%
  Total Cell Count: 289 and 179
[3]; [4]
  Population Apoptotic (%): 66% and 62%
  Population Fragmented Nuclei (%): 5% and 6%
  Population Healthy Nuclei (%): 55% and 69%
  Population Membrane Permeable-Phenotype (%): 0%
  Population Mitochondria Different-Phenotype (%): 73% and 91%
  Population Mitotic Cells (%): 33% and 37%
  Population Normal (%): 90% and 69%
  Population Pyknosed Nuclei (%): 39% and 24%
  Population Tubulin-Different-Phenotype (%): 49% and 59%
  Total Cell Count: 175 and 205
[3]; [5]
  Population Apoptotic (%): 60% and 53%
  Population Fragmented Nuclei (%): 9% and 8%
  Population Healthy Nuclei (%): 67% and 66%
  Population Hoechst High Intensity Objects (%): 14% and 37%
  Population Membrane Permeable-Phenotype (%): 0%
  Population Mitochondria Different-Phenotype (%): 75% and 87%
  Population Mitotic Cells (%): 39% and 46%
  Population Normal (%): 85% and 62%
  Population Pyknosed Nuclei (%): 23% and 24%
  Population Tubulin-Different-Phenotype (%): 23% and 39%
  Total Cell Count: 363 and 315
[3]; [6]
  Population Apoptotic (%): 51% and 67%
  Population Fragmented Nuclei (%): 7% and 6%
  Population Healthy Nuclei (%): 61% and 70%
  Population Membrane Permeable-Phenotype (%): 0%
  Population Mitochondria Different-Phenotype (%): 58% and 83%
  Population Mitotic Cells (%): 48% and 32%
  Population Normal (%): 93% and 69%
  Population Pyknosed Nuclei (%): 31% and 23%
  Population Tubulin-Different-Phenotype (%): 22% and 31%
  Total Cell Count: 261 and 231
[3]; [7]
  Population Apoptotic (%): 52% and 57%
  Population Fragmented Nuclei (%): 11% and 9%
  Population Healthy Nuclei (%): 64% and 60%
  Population Membrane Permeable-Phenotype (%): 0%
  Population Mitochondria Different-Phenotype (%): 64% and 86%
  Population Mitotic Cells (%): 47% and 42%
  Population Normal (%): 87% and 60%
  Population Pyknosed Nuclei (%): 24% and 30%
  Population Tubulin-Different-Phenotype (%): 19%
  Total Cell Count: 397 and 346
[3]; [8]
  Population Apoptotic (%): 55% and 67%
  Population Fragmented Nuclei (%): 7% and 9%
  Population Healthy Nuclei (%): 58% and 65%
  Population Membrane Permeable-Phenotype (%): 0%
  Population Mitochondria Different-Phenotype (%): 56% and 78%
  Population Mitotic Cells (%): 44% and 32%
  Population Normal (%): 97% and 84%
  Population Pyknosed Nuclei (%): 33% and 25%
  Population Tubulin-Different-Phenotype (%): 30% and 42%
  Total Cell Count: 284 and 289
[3]; [9]
  Population Apoptotic (%): 48% and 65%
  Population Fragmented Nuclei (%): 9% and 15%
  Population Healthy Nuclei (%): 55% and 52%
  Population Hoechst High Intensity Objects (%): 14% and 31%
  Population Membrane Permeable-Phenotype (%): 0%
  Population Mitochondria Different-Phenotype (%): 51% and 76%
  Population Mitotic Cells (%): 51% and 34%
  Population Normal (%): 85% and 69%
  Population Pyknosed Nuclei (%): 35% and 31%
  Population Tubulin-Different-Phenotype (%): 17% and 31%
  Total Cell Count: 403 and 300
